Bioassay records from PubChem BioAssay.
In the library only some 2.5% were active in any assay of this set; here they are far more common.
NR2E3 ag-1: NR2E3 agonists in two-hybrid cells, primary screen, cell-based, luminescence, CHO-S, Gal4-NCOR/VP16-NR2E3; Photoreceptor-specific nuclear receptor (Homo sapiens), Q9Y5X4; luciferase; inhibition of corepressor binding, % at 3.98 µM; 0.35% of 360,000 active; AID 602229, 2012;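 active = inhibition above the mean of all tested compounds plus 3 SD, cut at about 70% in these data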;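 also: higher means lower luciferase signal from less NR2E3 corepressor binding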
Target sequence (Q9Y5X4 whole entry, looked up, the tested form may be a part): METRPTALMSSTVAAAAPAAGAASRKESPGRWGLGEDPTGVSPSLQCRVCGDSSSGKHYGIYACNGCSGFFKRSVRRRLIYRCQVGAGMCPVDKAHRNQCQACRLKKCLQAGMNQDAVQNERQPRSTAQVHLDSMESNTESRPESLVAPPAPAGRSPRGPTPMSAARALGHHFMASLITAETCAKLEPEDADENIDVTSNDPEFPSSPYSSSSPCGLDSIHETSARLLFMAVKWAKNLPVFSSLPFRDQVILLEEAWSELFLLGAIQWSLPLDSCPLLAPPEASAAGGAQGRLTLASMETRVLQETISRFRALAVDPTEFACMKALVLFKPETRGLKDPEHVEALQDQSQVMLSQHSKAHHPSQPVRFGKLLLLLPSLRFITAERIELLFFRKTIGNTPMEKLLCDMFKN
MsrA inhibitor: bovine MsrA enzyme inhibitors, primary screen, biochemical, absorbance, HTS. purified bovine MsrA, absorbance read-out. inhibition, % at 15.5 µM. 0.75% of 360,000 active; in the data active = inhibition above about 4.5%
bovine MsrA act: bovine MsrA enzyme activators, primary screen, biochemical, absorbance, HTS. purified bovine MsrA, absorbance read-out. activation, % at 10.6 µM. 0.3% of 360,000 active; in the data active = activation above about 7.5%
NR2E3 ag-2: inhibitors of NR2E3-RetCOR corepressor binding, primary screen, NR2E3 agonist project, biochemical, TR-FRET, GST-NR2E3, biotin-RetCOR | 0.12% of 320,000 active | 1536-well | AID 2300, 2010 | Photoreceptor-specific nuclear receptor (Homo sapiens), Q9Y5X4 | inhibition of corepressor binding, % at 4.78 µM;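 active = percent inhibition above the cutoff of mean plus 3 SD of all tested compounds, set per screening campaign, cut at about 20% in these data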
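Test system: GST-NR2E3 and biotin-RetCOR proteins | Quantity: 1.35 nM GST-tagged NR2E3 final | Medium: Tris pH 7.5 | Also added: 7 nM biotin-RetCOR | Dosing: Compound at 4.8 µM, single dose | Timing: 5 h at 4 °C | Detection: Time-resolved FRET | Read-out basis: Percent inhibition | Benchmarks: Biotin wells as high control, 0.6% DMSO wells as low control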
GalR3 antagonist: GalR3 antagonists in HEK293 cells, primary screen, cell-based, fluorescence readout; Galanin receptor type 3 (Homo sapiens), O60755; HEK293 GalR3-CNG cAMP membrane potential fluorescence; galR3 body fused to GalR1 C-terminus; inhibition, % at 3 µM; 0.44% of 360,000 active; AID 651719, 2012;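 active = inhibition above the screen-wide average plus 3 SD, cut at about 13% in these data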;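 also: forskolin and galanin both at EC90 stimulate the cells; cAMP rise reported by CNG channel membrane potential dye signal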
Target sequence (O60755 1-299 limits assumed): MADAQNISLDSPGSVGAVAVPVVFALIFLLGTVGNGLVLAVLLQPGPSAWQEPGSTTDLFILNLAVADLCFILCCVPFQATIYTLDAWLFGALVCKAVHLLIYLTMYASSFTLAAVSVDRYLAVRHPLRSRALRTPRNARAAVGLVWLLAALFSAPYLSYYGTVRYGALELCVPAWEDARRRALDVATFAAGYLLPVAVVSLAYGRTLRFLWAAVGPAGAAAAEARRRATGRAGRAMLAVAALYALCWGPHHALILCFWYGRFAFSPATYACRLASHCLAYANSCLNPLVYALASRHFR
NadD inh: inhibitors of S. aureus NadD, primary screen, biochemical, colorimetric, uHTS; AID 602399, 2012; Nicotinate-nucleotide adenylyltransferase NadD (Staphylococcus aureus N315); 0.78% of 360,000 active; purified NadD enzyme, colorimetric absorbance read-out; inhibition, % at 20 µM; in the data active = inhibition above about 26%
MsrA activ conf: bovine MsrA activators, retest, confirmation, biochemical, absorbance, HTS; shares compounds with bovine MsrA act; purified bovine MsrA, absorbance read-out; activation, % at 10.6 µM; 12% of 1,000 active; AID 602270, 2012; in the data active = activation above about 4%;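 also: enzyme coupled to thioredoxin and thioredoxin reductase with NADPH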
Each line names hits and unclear results; the compound was inactive in the other large screens (follow-up assays come after a bar, where shown).

CCCS(=O)(=O)N1CCCC(C(=O)N2CCC(Cc3ccccc3)CC2)C1 (stereo unspecified)	bovine MsrA act 7.7 | MsrA activ conf inactive
Cc1cc(C)cc(OCc2nc3ncc(Br)cc3[nH]2)c1	none
CCCNC(=O)c1n[nH]c(=O)c2ccccc12	none
COc1ccc(CNC(=O)c2c(N)n(CCCN3CCOCC3)c3nc4ccccc4nc23)cc1	none
Cc1ccc2c(c1)nnn2C1CCN(S(=O)(=O)c2ccc(C(=O)O)cc2)CC1	none
Cc1ccccc1N=C1NC(=O)/C(=C/c2cccn2C)S1	bovine MsrA act 8.1 | MsrA activ conf inactive
CCOC(=O)CN1CCCc2nc(C)c(C)cc21	none (no result: NR2E3 ag-1, bovine MsrA act, NR2E3 ag-2, NadD inh)
CC(CCc1ccco1)NC(=O)CCc1nnc2ccc(NCc3ccccc3)nn12 (stereo unspecified)	none
Cn1ccsc1=NC(=O)c1ccc([N+](=O)[O-])o1	bovine MsrA act 8.8 | MsrA activ conf inactive
CCOc1ccccc1NC(=O)CSc1nnc(-c2ccco2)n1Cc1ccco1	none
CCCc1cc(C(=O)Cc2ccc(F)cc2)c(O)cc1O	bovine MsrA act 22 | MsrA activ conf inactive
O=C(c1cccc(S(=O)(=O)N2CCN(c3ccccc3)CC2)c1)N1CC=C(c2ccccc2)CC1	none
CC1(C)Oc2nc3ccccc3n2/C1=C\C#N	bovine MsrA act 8.0 | MsrA activ conf inactive
CC1CCC(NS(=O)(=O)c2ccc(Cl)nc2)CC1 (stereo unspecified)	none
CCOc1ccc(C(=O)NC2CCN(C(=O)NCc3ccccc3)CC2)cc1	bovine MsrA act 9.6 | MsrA activ conf inactive
O=C(CNc1ccc2ccccc2c1)N/N=C/c1ccc([N+](=O)[O-])o1	bovine MsrA act 8.3 | MsrA activ conf inactive
CC1=C(C(=O)OC(C)C)C(c2cccc(F)c2)N2C(=O)C(C)SC2=N1 (stereo unspecified)	bovine MsrA act 9.8 | MsrA activ conf inactive
O=c1ccsn1Cc1ccccc1	bovine MsrA act 18 | MsrA activ conf 5.6
O=c1c2ccccc2sn1-c1ccccc1	bovine MsrA act 12 | MsrA activ conf 13
O=C(NCc1ccc(Cl)c(Cl)c1)c1cc(C2CCCCN2C(=O)c2ccccc2)on1 (stereo unspecified)	none (no result: NR2E3 ag-2)
C/C(=N\Nc1nc(C(=O)O)cs1)c1ccccc1	none (no result: NR2E3 ag-1, bovine MsrA act, NadD inh)
COc1ccc(-c2csc(NC(=O)CSc3n[nH]c(N)n3)n2)cc1	none
Nc1ncnc2c1ncn2[C@@H]1O[C@H](CNCc2ccc(OCc3ccccc3)cc2)[C@@H](O)[C@H]1O	bovine MsrA act 7.7 (no result: NR2E3 ag-2) | MsrA activ conf 4.3
CC1(C)CC(=O)C(C(N)=NC(=O)c2ccc([N+](=O)[O-])cc2)=C(O)C1	bovine MsrA act 17 | MsrA activ conf inactive
CCC(C)Sc1nc2ccccc2c(=O)[nH]1 (stereo unspecified)	bovine MsrA act 15 | MsrA activ conf inactive
Cc1cccc(C)c1OCC(=O)NNC(=O)CNC(=O)c1ccc(OC(F)F)cc1	bovine MsrA act 8.1 | MsrA activ conf inactive
Cc1cc(C)c2c(n1)nn1c(N3CCN(c4ccccc4C)CC3)cc(C)nc21	bovine MsrA act 7.7 | MsrA activ conf inactive
COc1ccc(-c2noc(N3CCC(C(=O)NCCCN4CCCC(C)C4)CC3)n2)cc1 (stereo unspecified)	bovine MsrA act 8.7 (no result: GalR3 antagonist) | MsrA activ conf inactive
COc1ccccc1C(=O)NC(=S)NNC(=O)c1sc2ccccc2c1Cl	none
O=C(NCC1CCCO1)c1cc2n(n1)C(C(F)(F)F)CC(c1ccc(Br)cc1)N2 (stereo unspecified)	bovine MsrA act 11 | MsrA activ conf inactive
CC1(C)Cc2c(c(=S)nc(-c3ccccc3)n2CCOCCO)CO1	none
COc1cc(NC(=O)CN2CCN(C(=O)C3CCCO3)CC2)c(OC)cc1Cl (stereo unspecified)	none
CN(C)S(=O)(=O)c1cccc(-n2sc3ccccc3c2=O)c1	bovine MsrA act 7.7 | MsrA activ conf 8.9
Cn1c(-c2ccco2)n[nH]c1=S	none
CC1CN(C(=O)c2cccc(S(=O)(=O)N3CCN(c4ccccc4)CC3)c2)CC(C)O1 (stereo unspecified)	bovine MsrA act 9.1 | MsrA activ conf inactive
O=C(Nc1ccccc1Cl)N1CCN(c2ccc3nnc(-c4ccccc4)n3n2)CC1	bovine MsrA act 17 (no result: MsrA inhibitor, GalR3 antagonist) | MsrA activ conf inactive
N#Cc1cnn(-c2ccc([N+](=O)[O-])cc2[N+](=O)[O-])c1N	bovine MsrA act 8.3 (no result: NR2E3 ag-2) | MsrA activ conf inactive
O=c1[nH]c(CN2CCN(CCO)CC2)nc2ccccc12	bovine MsrA act 8.9 | MsrA activ conf inactive
C/C=C/C=N\NC(=O)c1ccncc1	bovine MsrA act 15 | MsrA activ conf inactive
CCC(c1nnnn1C(C)(C)C)N1CCN(C2CCCC2)CC1 (stereo unspecified)	bovine MsrA act 8.1 | MsrA activ conf inactive
CCOC(=O)c1ccccc1NC(=O)CSc1nnc(COc2ccccc2C)n1C	bovine MsrA act 9.0 | MsrA activ conf inactive
Cc1nnc(Sc2c(N)n(C)c(=O)[nH]c2=O)s1	bovine MsrA act 11 | MsrA activ conf inactive
CCOc1ccccc1-c1nc(-c2ccncc2)no1	bovine MsrA act 8.4 | MsrA activ conf inactive
Cc1ccc(NC(=O)CN(C)C(=O)c2cccc(S(=O)(=O)N3CCc4ccccc4C3)c2)cc1	bovine MsrA act 10 (no result: NR2E3 ag-2) | MsrA activ conf inactive
O=C(OCC(=O)c1ccc[nH]1)c1ccc(S(=O)(=O)N2CCCCCC2)cc1	none
CC(C)(C)S(=O)N1Cc2cc(C(=O)NCCCN3CCOCC3)nc(-c3cccc(-c4cc5ccccc5o4)c3)c2[C@@H]1CCO (stereo partly specified)	none (no result: NR2E3 ag-2)
CN(Cc1ccccc1)C(=O)c1cccc(NC(=O)C2CCCN(C(=O)OC(C)(C)C)C2)c1 (stereo unspecified)	bovine MsrA act 7.7 (no result: NR2E3 ag-2) | MsrA activ conf inactive
CCOc1ccc(-n2ccnc2)nn1	bovine MsrA act 8.1 | MsrA activ conf inactive
O=C(CCn1c(=O)oc2ccccc21)Nc1cccc([N+](=O)[O-])c1	none
CC(Sc1nnc(-c2ccco2)n1C)C(=O)NC1CCCC1 (stereo unspecified)	bovine MsrA act 17 | MsrA activ conf inactive
Cc1sc(NC(=O)c2cc(-c3ccccc3)nc3ccccc23)c(C(N)=O)c1C	none
CCN(CC)CCCNc1cc2n(c(=O)n1)CCc1cc(OC)c(OC)cc1-2	none
